Test results as given in ChEMBL document CHEMBL1126568, “Nucleosides and nucleotides. 122. 2'-C-cyano-2'-deoxy-1-beta-D-arabinofuranosylcytosine and its derivatives. A new class of nucleoside with a broad antitumor spectrum” (J Med Chem, 1993).

Columns and labels:
[1] = system: Mus musculus; assay: Weight change in M5076 mouse reticulum cell sarcoma after administration at 300 mg/kg orally; type: functional; settings: route oral
Outline: (§1)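 Female BDF₁ mice with subcutaneous axillary M5076 (10⁶ cells), oral dosing on days 1, 4, 7, 10, 13 and 16 in saline or 5% DMA/0.5% CMC. Body weight change (g) = mean weight on day 20 minus mean weight on day 1.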

[2] = system: Mus musculus; assay: Weight change in M5076 mouse reticulum cell sarcoma after administration at 200 mg/kg orally; type: functional; settings: route oral; outline: as §1
[3] = system: Mus musculus; assay: Percent treated was determined after administration at 300 mg/kg orally; type: functional; settings: route oral
Outline: (§2)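 Female BDF₁ mice bearing subcutaneous M5076 (10⁶ cells, axillary). Oral dosing in saline or 5% DMA/0.5% CMC on days 1, 4, 7, 10, 13 and 16. Groups of six (three at 400 mg/kg), nine untreated controls. T/C (%) = median survival day of treated/median survival day of untreated controls × 100; 60-day survivors also recorded.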

[4] = system: Mus musculus; assay: Percent treated was determined after administration at 100 mg/kg orally; type: functional; settings: route oral; outline: as §2
[5] = system: MCF7; assay: Tested in vitro against MCF-7 human breast adenocarcinoma; type: functional, cell-based
Outline: (§3)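 MTT growth assay: 2 × 10³ cells/well exposed to compound or left untreated for 72 h. MTT then added for 4 h more; formazan dissolved in DMSO and OD read at 540 nm. % inhibition = [1 − OD sample/OD control] × 100. IC₅₀ (μM) is the concentration giving 50% growth inhibition. Single-concentration inhibition measured at 100 μg/mL.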

[6] = system: Mus musculus; assay: Tested for 60-day survivors after administration at 400 mg/kg orally in M5076 mouse reticulum cell sarcoma; type: functional; settings: route oral
Outline: (§4)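 Female BD2F1 mice were implanted s.c. with 1 × 10^6 M5076 cells and dosed orally on days 1, 4, 7, 10, 13 and 16. Vehicle was saline or 5% DMA in 0.5% CMC. Groups had six mice (three at 400 mg/kg), with nine untreated controls. The number of mice alive at 60 days was counted.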

[7] = Tested in vitro inhibitory activity against human oral epidermoid carcinoma KB cells; type: functional, cell-based; outline: as §3
[8] = system: KATO III stomach cancer cell line; assay: Tested in vitro against KATO-III human stomach adenocarcinoma; type: functional, cell-based; outline: as §3
[9] = system: ST-KM-1; assay: Tested in vitro against ST-KM human stomach adenocarcinoma; type: functional, cell-based; settings: ST-KM-1, Stomach; outline: as §3
[10] = system: OST; assay: Tested in vitro against OST human osteosarcoma; type: functional, cell-based; outline: as §3
[11] = system: Mus musculus; assay: Weight change in M5076 mouse reticulum cell sarcoma after administration at 400 mg/kg orally; type: functional; settings: route oral; outline: as §1
[12] = system: Mus musculus; assay: Percent inhibition against M5076 mouse reticulum cell sarcoma after administration at 300 mg/kg orally on day 20; type: functional; settings: M5076, 480 h, route oral
Outline: (§5)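 M5076 cells (10⁶ viable, counted by Trypan blue exclusion) implanted subcutaneously into the axillary region of female BDF₁ mice. Drug given orally on days 1, 4, 7, 10, 13 and 16 after inoculation, in saline or in 5% dimethylacetamide/0.5% carboxymethyl cellulose. Six mice per group (three at 400 mg/kg); untreated controls, nine mice. Tumor volume = 0.5 × length × width²; inhibition (%) = (1 − Vt/Vc) × 100 on day 20.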

[13] = system: A-375; assay: Tested in vitro against A-375 cell line human melanoma; type: functional, cell-based; outline: as §3
[14] = system: Mus musculus; assay: Percent inhibition against M5076 mouse reticulum cell sarcoma after administration at 200 mg/kg orally on day 20; type: functional; settings: M5076, 480 h, route oral; outline: as §5
[15] = system: KKLS; assay: Tested in vitro against KKLS human stomach adenocarcinoma; type: functional, cell-based; outline: as §3
[16] = system: MKN-45; assay: Tested in vitro against MKN-45 human stomach adenocarcinoma; type: functional, cell-based; settings: MKN-45, Stomach; outline: as §3
[17] = system: Mus musculus; assay: Percent treated was determined after administration at 400 mg/kg orally; type: functional; settings: route oral; outline: as §2
[18] = system: HOS-TE85; assay: Tested in vitro against MNNG/HOS cell line human osteosarcoma; type: functional, cell-based; outline: as §3
[19] = system: Mus musculus; assay: Tested for 60-day survivors after administration at 200 mg/kg orally in M5076 mouse reticulum cell sarcoma; type: functional; settings: route oral; outline: as §4
[20] = system: Mus musculus; assay: Tested for 60-day survivors after administration at 300 mg/kg orally in M5076 mouse reticulum cell sarcoma; type: functional; settings: route oral; outline: as §4
[21] = system: Mus musculus; assay: Tested for 60-day survivors after administration at 100 mg/kg orally in M5076 mouse reticulum cell sarcoma; type: functional; settings: route oral; outline: as §4
[22] = system: HT-1080; assay: Tested in vitro against HT1080 cell line human fibrosarcoma; type: functional, cell-based; outline: as §3
[23] = system: SW48; assay: Tested in vitro against SW-48 human colon adenocarcinoma; type: functional, cell-based; outline: as §3
[24] = system: PC-13; assay: Tested in vitro against PC-13 human lung large cell carcinoma; type: functional, cell-based; outline: as §3
[25] = system: Mus musculus; assay: Percent treated was determined after administration at 200 mg/kg orally; type: functional; settings: route oral; outline: as §2
[26] = system: COLO 320; assay: Tested in vitro against colo-320 human colon adenocarcinoma; type: functional, cell-based; settings: COLO 320, Colon; outline: as §3
[27] = system: Mus musculus; assay: Percent inhibition against M5076 mouse reticulum cell sarcoma after administration at 100 mg/kg orally on day 20; type: functional; settings: M5076, 480 h, route oral; outline: as §5
[28] = system: PC-8; assay: Tested in vitro against PC-8 human lung adenocarcinoma; type: functional, cell-based; outline: as §3
[29] = system: Mus musculus; assay: Weight change in M5076 mouse reticulum cell sarcoma after administration at 100 mg/kg orally; type: functional; settings: route oral; outline: as §1
[30] = system: Mus musculus; assay: Percent inhibition against M5076 mouse reticulum cell sarcoma after administration at 400 mg/kg orally on day 20; type: functional; settings: M5076, 480 h, route oral; outline: as §5
[31] = system: PC-9; assay: Tested in vitro against PC-9 human lung adenocarcinoma; type: functional, cell-based; outline: as §3
[32] = system: QG-95; assay: Tested in vitro against QG-95 human squamous cell carcinoma; type: functional, cell-based; outline: as §3
[33] = system: L1210; assay: Tested in vitro inhibitory activity against murine leukemia L1210; type: functional, cell-based; settings: Mus musculus; outline: as §3
[34] = Percent inhibition against human oral epidermoid carcinoma KB cells at 100 ug/mL; type: functional; outline: as §3
[35] = system: L1210; assay: Percent inhibition against murine leukemia L1210 at 100 ug/mL; type: functional; settings: Mus musculus; outline: as §3

Cl.N#C[C@H]1[C@H](O)[C@@H](CO)O[C@H]1n1ccc(N)nc1=O
Weight change [1]: 1 g | Weight change [2]: 2 g | T/C [3]: 120% | T/C [4]: 118% | IC50 [5]: 1.75 µM | Survivors [6]: 1 | IC50 [7]: 5.2 µM | IC50 [8]: 55.6 µM | IC50 [9]: 9.71 µM | IC50 [10]: 22.2 µM | Weight change [11]: 1.1 g | inhibition in vivo at 300 mg/kg [12]: 97% | IC50 [13]: 1.4 µM | inhibition in vivo at 200 mg/kg [14]: 93% | IC50 [15]: 350 µM | IC50 [16]: 15.9 µM | T/C [17]: 133% | IC50 [18]: 23.6 µM | Survivors [19]: 2 | Survivors [20]: 0 | Survivors [21]: 0 | IC50 [22]: 0.53 µM | IC50 [23]: > 350 µM | IC50 [24]: 86.8 µM | T/C [25]: 136% | IC50 [26]: 1.4 µM | inhibition in vivo at 100 mg/kg [27]: 79% | IC50 [28]: 15.9 µM | Weight change [29]: 1.7 g | inhibition in vivo at 400 mg/kg [30]: 99% | IC50 [31]: 15.3 µM | IC50 [32]: 138 µM | IC50 [33]: 0.53 µM

CC(=O)Nc1ccn([C@@H]2O[C@H](CO)[C@@H](O)[C@@H]2C#N)c(=O)n1
IC50 [7]: 230 µM | IC50 [33]: 25.3 µM

N#CC1=C[C@@H](CO)O[C@H]1n1ccc(N)nc1=O
IC50 [5]: 299 µM | IC50 [8]: 31.6 µM | IC50 [9]: 350 µM | IC50 [10]: 235 µM | IC50 [13]: 145 µM | IC50 [15]: > 430 µM | IC50 [16]: 376 µM | IC50 [18]: 205 µM | IC50 [22]: 248 µM | IC50 [23]: 273 µM | inhibition at 100 µg/mL [34]: 46.8% | IC50 [24]: 363 µM | IC50 [26]: 150 µM | IC50 [28]: > 430 µM | IC50 [31]: > 430 µM | IC50 [32]: 427 µM | IC50 [33]: 261 µM

Cc1cn([C@@H]2O[C@H](CO)C=C2C#N)c(=O)[nH]c1=O
IC50 [7]: 30.4 µM | IC50 [33]: 12.4 µM

Cc1cn([C@@H]2O[C@H](CO)C(O)[C@@H]2C#N)c(=O)[nH]c1=O (stereo partly specified)
inhibition at 100 µg/mL [35]: 6.7% | inhibition at 100 µg/mL [34]: -6%
